The values below come from ChEMBL document CHEMBL4825683, “Synthesis and approbation of new neuroprotective chemicals of pyrrolyl- and indolylazine classes in a cell model of Alzheimer's disease” (Eur J Med Chem, 2021).

The source made the active and inactive calls. No cut-off for these calls is given here.

For series [1], the target named is T1, Heat shock factor protein 1 (Homo sapiens) (UniProt Q00613).
T1 sequence (whole entry): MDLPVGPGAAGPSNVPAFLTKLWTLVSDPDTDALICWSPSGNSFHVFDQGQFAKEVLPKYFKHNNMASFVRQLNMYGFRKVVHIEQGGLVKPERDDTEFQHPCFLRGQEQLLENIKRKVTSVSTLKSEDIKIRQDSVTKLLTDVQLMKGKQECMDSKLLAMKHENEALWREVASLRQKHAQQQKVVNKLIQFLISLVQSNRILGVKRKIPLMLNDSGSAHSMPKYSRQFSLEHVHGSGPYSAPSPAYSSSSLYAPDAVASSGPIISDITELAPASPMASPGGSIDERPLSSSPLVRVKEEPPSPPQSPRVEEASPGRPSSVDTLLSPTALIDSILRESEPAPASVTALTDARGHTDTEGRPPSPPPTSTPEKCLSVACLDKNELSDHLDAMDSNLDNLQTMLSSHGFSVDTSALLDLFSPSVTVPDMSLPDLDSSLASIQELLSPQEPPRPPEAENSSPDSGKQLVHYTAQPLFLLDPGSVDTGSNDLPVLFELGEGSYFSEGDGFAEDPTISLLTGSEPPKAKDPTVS
As to the kind of experiment: Activation of Hsf1 in human MSC-NEU cells assessed as induction of HSP70 accumulation at 1 uM incubated for 24 hrs by Western blotting analysis relative to control. In kind it is cell-based. To be noted: MSC-NEU cell, filed as activator. An outline of the steps:
(§1)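 MSC-NEU cells: human dental-pulp mesenchymal stem cells (MSC-DP) grown in DMEM/F12 with 10% FBS, 100 units/mL penicillin and 0.1 mg/mL streptomycin at 37 °C, 5% CO2. They were then reprogrammed to a neuronal phenotype over 5 days in Neurobasal medium with B27 supplement, 3% FBS and the same antibiotics.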

Series [2] deals with T1, Heat shock factor protein 1 (Homo sapiens). As to the kind of experiment: Activation of Hsf1 in human MSC-NEU cells assessed as induction of HSP90 accumulation at 1 uM incubated for 24 hrs by Western blotting analysis relative to control. In kind it is cell-based. The note with it: MSC-NEU cell; for fold change (FC): filed as activator. An outline of the steps: as §1
Series [3] shares this target. As to the kind of experiment: Activation of Hsf1 in human MSC-NEU cells assessed as increase in HSP70 substrate-binding chaperone activity at 1 uM incubated for 24 hrs by protein-protein interaction assay relative to control. Format: cell-based. The note with it: MSC-NEU cell, filed as activator. An outline of the steps: as §1
The nature of series [4]: Cytotoxicity against human MSC-NEU cells assessed as reduction in cell viability measured after 48 hrs by MTT assay. Format: cell-based. To be noted: read-out: LC50. An outline of the steps:
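Human dental pulp mesenchymal stem cells (MSC-DP) were grown in DMEM/F12 with 10% FBS, penicillin and streptomycin at 37 °C and 5% CO2. They were then reprogrammed to a neuronal phenotype (MSC-NEU) over 5 days in Neurobasal medium with B27 supplement, 3% FBS and antibiotics.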
A general note: Formazan colour is commonly taken as a measure of viable cells.

A short description of series [5]: Neuroprotective activity against amyloid beta (1 to 42)-stimulated human MSC-NEU cells assessed as increase in cell index incubated for 48 hrs by xCELLigence RTCA analysis. In kind it is functional. An outline of the steps: as §1
Series [6] in a line: Inhibition of amyloid beta (1 to 42)-induced cellular senescence in human MSC-NEU cells assessed as reduction in beta-galactosidase activity at 1 uM measured after 48 hrs by X-Gal staining based analysis relative to control. In kind it is functional, MSC-NEU cell. The essentials: as §1
The nature of series [7]: Inhibition of amyloid beta(1 to 42)-induced apoptosis in human MSC-NEU cells assessed as reduction in caspase-3 activity at 1 uM measured after 24 hrs by fluorescence based analysis relative to control. Format: functional, MSC-NEU cell. The essentials: as §1
Series [8] is described as follows: Inhibition of amyloid beta(1 to 42)-induced apoptosis in human MSC-NEU cells at 1 uM measured after 24 hrs by AnnexinV-Alexafluor647/propidium iodide staining based flow cytomtery relative to control. In kind it is functional, MSC-NEU cell. An outline of the steps:
as §1

The target in series [9] is T1, Heat shock factor protein 1 (Homo sapiens). As to the kind of experiment: Activation of Hsf1 in human HEK293 cells transfected with Hsp70.1pr-luc plasmid at 1 uM incubated for 24 hrs by luciferase reporter gene based luminescence assay. Format: cell-based. To be noted: filed as activator. (In general: A reporter such as luciferase makes a cellular process visible.)

For `Brc1ccc2[nH]cc(-c3ncnc4ccccc34)c2c1`, the fold change (FC) in series [1] was found to be 1.9; in [3], 1.3; in [6], 1.04; in series [7], 2.51; in series [8], 4.2. Also, the result in series [2] was inactive. In addition, the CC50 at 48 h in series [4] was 279 µM. The Activity in series [5] is given as 10%. The outcome in [9] was Active.

In the case of `Clc1nccc(-c2c[nH]c3ccc(Br)cc23)n1`, the fold change (FC) in [1] came out at 2.7; in [2] it was 1.6; in [3], 1.3; in [6] it was 1.17; in series [7], 2.04; in series [8], 4.2. In addition, the CC50 at 48 h in series [4] came out at 316 µM. In [5], the Activity came to 10%. For the same molecule, the outcome in series [9] was Active.

Turning to `O=c1[nH]c2ccccc2nc1-c1ccc(-c2ccccc2)[nH]1`, the fold change (FC) in series [1] stood at 1.6; in series [2], 1.85; in [3], 1.3; in [6], 1.12; in series [7], 2.12; in series [8], 4.2. Also, in series [4], the CC50 at 48 h amounted to 494 µM. Moreover, the Activity in series [5] is listed as 10%. In series [9], the outcome was Active.

Take `C[n+]1c2ccccc2c(-c2c[nH]c3ccc(O)cc23)c2ccccc21.[I-]`: the fold change (FC) in series [1] was found to be 2.2; in series [2], 2.1; in [3] it was 1.3; in [6], 1.22; in series [7], 2.24; in [8] it was 4.2. Besides, the CC50 at 48 h in [4] is greater than 1000 µM. In addition, the Activity in [5] is reported as 10%. The result in series [9] was Active.
